From ChEMBL document CHEMBL4152279, “Synthesis, cytotoxic evaluation and target identification of thieno[2,3-d]pyrimidine derivatives with a dithiocarbamate side chain at C2 position” (Eur J Med Chem, 2018)
Activity calls are given as the source filed them. No cut-off for these calls is given here.

Legend:
A549 [1] = experiment: Cytotoxicity against human A549 cells at 30 uM by MTS assay relative to control; type: functional
Summary of the method: (§1)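 MTS read-out (CellTiter 96 AQueous One) of proliferation in A549 or HCT-116 cells grown in DMEM with 10% FBS at 37 °C, 5% CO2. Taxol-resistant A549 cells were exposed for 72 h. Compounds were screened at 30 μM versus vehicle, with ≥50% inhibition counted active. Actives were then tested over a concentration range for IC50. Triplicate wells, three independent experiments, mean ± SD.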

HCT-116 [2] = experiment: Cytotoxicity against human HCT116 cells at 30 uM by MTS assay relative to control; type: functional; summary of the method: as §1
HeLa = experiment: Cytotoxicity against human HeLa cells at 30 uM by MTS assay; type: functional, cell-based
MCF7 = experiment: Cytotoxicity against human MCF7 cells at 30 uM by MTS assay; type: functional, cell-based
MDA-MB-231 = experiment: Cytotoxicity against human MDA-MB-231 cells at 30 uM by MTS assay; type: functional, cell-based
HT-29 = experiment: Cytotoxicity against human HT-29 cells at 30 uM by MTS assay; type: functional, cell-based
A549 [3] = experiment: Cytotoxicity against human A549 cells by MTS assay; type: functional, cell-based; summary of the method: as §1
HCT-116 [4] = experiment: Cytotoxicity against human HCT116 cells by MTS assay; type: functional, cell-based; summary of the method: as §1
A549 [5] = experiment: Cell cycle arrest in human A549 cells assessed as accumulation at G0/G1 phase at cytotoxic IC50 after 24 hrs by propidium iodide staining based flow cytometry (reference value: 46.39 +/- 1.75%); type: functional
A549 [6] = experiment: Cell cycle arrest in human A549 cells assessed as accumulation at G0/G1 phase at 0.5 times cytotoxic IC50 after 24 hrs by propidium iodide staining based flow cytometry (reference value: 46.39 +/- 1.75%); type: functional
A549 [7] = experiment: Cell cycle arrest in human A549 cells assessed as accumulation at G0/G1 phase at 1.5 times cytotoxic IC50 after 24 hrs by propidium iodide staining based flow cytometry (reference value: 46.39 +/- 1.75%); type: functional
A549 [8] = experiment: Cell cycle arrest in human A549 cells assessed as accumulation at S phase at cytotoxic IC50 after 24 hrs by propidium iodide staining based flow cytometry (reference value: 32.37 +/- 1.23%); type: functional
A549 [9] = experiment: Cell cycle arrest in human A549 cells assessed as accumulation at S phase at 0.5 times cytotoxic IC50 after 24 hrs by propidium iodide staining based flow cytometry (reference value: 32.37 +/- 1.23%); type: functional
A549 [10] = experiment: Cell cycle arrest in human A549 cells assessed as accumulation at S phase at 1.5 times cytotoxic IC50 after 24 hrs by propidium iodide staining based flow cytometry (reference value: 32.37 +/- 1.23%); type: functional
A549 [11] = experiment: Cell cycle arrest in human A549 cells assessed as accumulation at G2/M phase at cytotoxic IC50 after 24 hrs by propidium iodide staining based flow cytometry (reference value: 20.95 +/- 0.8%); type: functional
A549 [12] = experiment: Cell cycle arrest in human A549 cells assessed as accumulation at G2/M phase at 0.5 times cytotoxic IC50 after 24 hrs by propidium iodide staining based flow cytometry (reference value: 20.95 +/- 0.8%); type: functional
A549 [13] = experiment: Cell cycle arrest in human A549 cells assessed as accumulation at G2/M phase at 1.5 times cytotoxic IC50 after 24 hrs by propidium iodide staining based flow cytometry (reference value: 20.95 +/- 0.8%); type: functional
A549 [14] = experiment: Cell cycle arrest in human A549 cells assessed as accumulation at G2/M phase after 24 hrs by propidium iodide staining based flow cytometry; type: functional
A549 [15] = experiment: Induction of DNA damage in human A549 cells assessed as gamma-H2AX foci formation after 12 hrs by DAPI staining based immunofluorescence assay; type: functional, cell-based
Summary of the method: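 A549 cells treated 12 h, with camptothecin (2 μM, 2 h) and DMSO as comparators. Cells fixed and immunostained with mouse monoclonal anti-γ-H2AX, nuclei counterstained with DAPI, foci examined by immunofluorescence.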

A549 [16] = experiment: Induction of DNA damage in human A549 cells assessed as increase in gamma-H2AX level after 12 hrs by immunoblot analysis; type: functional, cell-based
Summary of the method: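 A549 cells treated for 12 h, with DMSO as diluent; camptothecin at 2 μM for 2 h served as positive control. Total cell lysates were immunoblotted for γ-H2AX (Ser139 phosphorylated H2AX) and pS345 CHK1. Immunofluorescence for γ-H2AX foci with DAPI counterstain was run in parallel.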

A549 [17] = experiment: Induction of DNA damage in human A549 cells assessed as increase in CHK1 phosphorylation level after 12 hrs by immunoblot analysis; type: functional, cell-based
Summary of the method: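 A549 cells treated 12 h, with camptothecin (2 μM, 2 h) and DMSO as comparators. Total lysates immunoblotted for γ-H2AX and pS345 CHK1.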

A549 [18] = experiment: Activation of spindle assembly checkpoint in human A549 cells assessed as mitotic index by measuring cells positive for histone H3 phosphorylation at Ser10 residue at cytotoxic IC50 after 8 hrs by FITC staining based immunofluorescence assay (reference value: 3.17 +/- 0.15); type: functional
A549 [19] = experiment: Activation of spindle assembly checkpoint in human A549 cells assessed as mitotic index by measuring cells positive for histone H3 phosphorylation at Ser10 residue at cytotoxic IC50 after 2 hrs by FITC staining based immunofluorescence assay (reference value: 2.67 +/- 0.21); type: functional
A549 [20] = experiment: Activation of spindle assembly checkpoint in human A549 cells assessed as mitotic index by measuring cells positive for histone H3 phosphorylation at Ser10 residue at cytotoxic IC50 after 4 hrs by FITC staining based immunofluorescence assay (reference value: 3.3 +/- 0.17); type: functional
A549 [21] = experiment: Activation of spindle assembly checkpoint in human A549 cells assessed as mitotic index by measuring cells positive for histone H3 phosphorylation at Ser10 residue at cytotoxic IC50 after 16 hrs by FITC staining based immunofluorescence assay (reference value: 3.23 +/- 0.15); type: functional
A549 [22] = experiment: Activation of spindle assembly checkpoint in human A549 cells assessed as cells positive for histone H3 phosphorylation at Ser10 residue by measuring mitotic cell population at cytotoxic IC50 after 2 hrs by propidium iodide staining based flow cytometry (reference value: 6.9%); type: functional
A549 [23] = experiment: Activation of spindle assembly checkpoint in human A549 cells assessed as cells positive for histone H3 phosphorylation at Ser10 residue by measuring mitotic cell population at cytotoxic IC50 after 4 hrs by propidium iodide staining based flow cytometry (reference value: 6.9%); type: functional
A549 [24] = experiment: Activation of spindle assembly checkpoint in human A549 cells assessed as cells positive for histone H3 phosphorylation at Ser10 residue by measuring mitotic cell population at cytotoxic IC50 after 8 hrs by propidium iodide staining based flow cytometry (reference value: 6.9%); type: functional
A549 [25] = experiment: Activation of spindle assembly checkpoint in human A549 cells assessed as cells positive for histone H3 phosphorylation at Ser10 residue by measuring mitotic cell population at cytotoxic IC50 after 16 hrs by propidium iodide staining based flow cytometry (reference value: 6.9%); type: functional
A549 [26] = experiment: Activation of spindle assembly checkpoint in human A549 cells assessed as increase in histone H3 phosphorylation at Ser10 residue at cytotoxic IC50 after 12 to 24 hrs by immunoblot analysis; type: functional, cell-based
A549 [27] = experiment: Activation of spindle assembly checkpoint in human A549 cells assessed as increase in BubR1 phosphorylation at cytotoxic IC50 after 6 to 24 hrs by immunoblot analysis; type: functional, cell-based
Sus scrofa [28] = organism: Sus scrofa; experiment: Inhibition of porcine tubulin polymerization after 60 mins by spectrometric method
Summary of the method: (§2)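 Purified tubulin was incubated at 37 °C with compound at 5, 10 or 20 μM, with DMSO as vehicle. Polymerization was followed as the rise in absorbance at 340 nm over 60 min. Taxol (10 μM) and nocodazole (10 μM) served as controls. Three independent experiments were run.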

A549 [29] = experiment: Antiproliferative activity against human A549 cells after 72 hrs by MTS assay; type: functional, cell-based; details: A549, 72 h; summary of the method: as §1
A549 [30] = experiment: Induction of DNA damage in human A549 cells assessed as gamma-H2AX foci formation at 2 uM after 2 hrs by DAPI staining based immunofluorescence assay; type: functional, cell-based
Summary of the method: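 A549 cells were treated for 2 h with DMSO as diluent, then fixed. Cells were immunostained with a mouse monoclonal anti-γ-H2AX antibody, with DAPI as DNA counterstain, and γ-H2AX foci were scored by immunofluorescence.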

A549 [31] = experiment: Induction of DNA damage in human A549 cells assessed as increase in gamma-H2AX level at 2 uM after 2 hrs by immunoblot analysis; type: functional, cell-based
Summary of the method: (§3)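 A549 cells were treated for 2 h with DMSO as diluent. Total cell lysates were run on 12% SDS-PAGE and transferred to PVDF. Membranes were blocked in PBST with 5% BSA and immunoblotted for γ-H2AX and pS345 CHK1, with HRP secondary detection.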

A549 [32] = experiment: Induction of DNA damage in human A549 cells assessed as increase in CHK1 phosphorylation level at 2 uM after 2 hrs by immunoblot analysis; type: functional, cell-based; summary of the method: as §3
A549 [33] = experiment: Cell cycle arrest in human A549 cells assessed as accumulation at G0/G1 phase at 0.1 uM after 24 hrs by propidium iodide staining based flow cytometry (reference value: 46.39 +/- 1.75%); type: functional
A549 [34] = experiment: Cell cycle arrest in human A549 cells assessed as accumulation at S phase at 0.1 uM after 24 hrs by propidium iodide staining based flow cytometry (reference value: 32.37 +/- 1.23%); type: functional
A549 [35] = experiment: Cell cycle arrest in human A549 cells assessed as accumulation at G2/M phase at 0.1 uM after 24 hrs by propidium iodide staining based flow cytometry (reference value: 20.95 +/- 0.8%); type: functional
A549 [36] = experiment: Activation of spindle assembly checkpoint in human A549 cells assessed as mitotic index by measuring cells positive for histone H3 phosphorylation at Ser10 residue at 340 nM after 2 hrs by FITC staining based immunofluorescence assay (reference value: 2.67 +/- 0.21); type: functional
A549 [37] = experiment: Activation of spindle assembly checkpoint in human A549 cells assessed as mitotic index by measuring cells positive for histone H3 phosphorylation at Ser10 residue at 340 nM after 4 hrs by FITC staining based immunofluorescence assay (reference value: 3.3 +/- 0.17); type: functional
A549 [38] = experiment: Activation of spindle assembly checkpoint in human A549 cells assessed as mitotic index by measuring cells positive for histone H3 phosphorylation at Ser10 residue at 340 nM after 8 hrs by FITC staining based immunofluorescence assay (reference value: 3.17 +/- 0.15); type: functional
A549 [39] = experiment: Activation of spindle assembly checkpoint in human A549 cells assessed as mitotic index by measuring cells positive for histone H3 phosphorylation at Ser10 residue at 340 nM after 16 hrs by FITC staining based immunofluorescence assay (reference value: 3.23 +/- 0.15); type: functional
Sus scrofa [40] = organism: Sus scrofa; experiment: Inhibition of porcine tubulin polymerization at 10 uM after 60 mins by spectrometric method; summary of the method: as §2

Cc1cc2c(=O)[nH]c(CSC(=S)NCc3ccc(C#N)cc3)nc2s1
Activity (A549 [1]): >=50%
Activity (HCT-116 [2]): >=50%
Activity (HeLa): inactive
Activity (MCF7): inactive
Activity (MDA-MB-231): inactive
Activity (HT-29): inactive
IC50 (A549 [3]): 4.78 µM
IC50 (HCT-116 [4]): 22.6 µM
Activity (A549 [5]): 24.24%
Activity (A549 [6]): 43.91%
Activity (A549 [7]): 17%
Activity (A549 [8]): 19.85%
Activity (A549 [9]): 30.89%
Activity (A549 [10]): 18.45%
Activity (A549 [11]): 55.74%
Activity (A549 [12]): 23.59%
Activity (A549 [13]): 61.89%
Activity (A549 [14]): Dose-dependent effect
Activity (A549 [15]): inactive
Activity (A549 [16]): inactive
Activity (A549 [17]): inactive
Activity_index (A549 [18]): 15.6
Activity_index (A549 [19]): 6.63
Activity_index (A549 [20]): 9.67
Activity_index (A549 [21]): 19.17
Activity (A549 [22]): 6.9%
Activity (A549 [23]): 10.2%
Activity (A549 [24]): 13.7%
Activity (A549 [25]): 19.5%
Activity (A549 [26]): Active
Activity (A549 [27]): Active
inhibition (Sus scrofa [28]): Dose-dependent effect
IC50 (A549 [29]): 7.31 µM

CC[C@@]1(O)C(=O)OCc2c1cc1n(c2=O)Cc2cc3ccccc3nc2-1
Activity (A549 [30]): Active
Activity (A549 [31]): Active
Activity (A549 [32]): Active

CC(=O)O[C@H]1C(=O)[C@@]2(C)[C@H]([C@H](OC(=O)c3ccccc3)[C@]3(O)C[C@H](OC(=O)[C@H](O)[C@@H](NC(=O)c4ccccc4)c4ccccc4)C(C)=C1C3(C)C)[C@]1(OC(C)=O)CO[C@@H]1C[C@@H]2O [PACLITAXEL]
Activity (A549 [33]): 5.86%
Activity (A549 [34]): 24.56%
Activity (A549 [35]): 74.17%
IC50 (A549 [29]): > 30 µM

COC(=O)Nc1nc2cc(C(=O)c3cccs3)ccc2[nH]1 [NOCODAZOLE]
Activity_index (A549 [36]): 9.83
Activity_index (A549 [37]): 14.57
Activity_index (A549 [38]): 28.57
Activity_index (A549 [39]): 57.93
inhibition (Sus scrofa [40]): Active

O=c1[nH]cc(F)c(=O)[nH]1 [FLUOROURACIL]
Activity (A549 [5]): 29.61%
Activity (A549 [8]): 59.27%
Activity (A549 [11]): 8.9%
